Assay outcomes: PubChem, Broad Institute
F508del corr: correctors of CFTR F508del function in bronchial epithelial cells | CFBE cells, YFP halide quenching; stimulated with forskolin plus potentiator P3; % fluorescence drop versus neutral controls | activity (quench increase), % at 7.58 µM | 0.36% of 350,000 active | AID 720511;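 active means mean added fluorescence quench of at least 8% versus neutral control, with both replicates also reaching 8%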;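 further: cells transiently co-express mutant CFTR-F508del with the halide-sensitive YFP; corrector assay measuring rescue of mutant channel to the surface after 24 h compound exposure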
FN deposit inh: fibronectin deposition inhibition. AH1F fibroblasts, Alexa488-fibronectin deposition fluorescence, overnight. inhibition, % at 12.6 µM. 0.086% of 350,000 active. AID 743247;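 active means mean inhibition across replicates of 30% or more, regardless of how many single replicates reach that level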;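 further: positive control wells lacked labelled fibronectin entirely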
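Assay system: AH1F fibroblasts / Quantity: 10000 cells per well / Medium: DMEM plus 2% serum, read in PBS / Reagent: labelled fibronectin 24 nM / Dosing: single dose, pinned / Times: 1 h cell attachment, overnight exposure to compound and label / Signal: fluorescence, ex 485 nm, em 525 nm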
Cneo AK release: Cryptococcus neoformans lysis via adenylate kinase release; AID 651654; C. neoformans lysis, adenylate kinase release luminescence, 4 h; normalised: neutral wells 0, clomiphene wells 100; 0.2% of 360,000 active; lysis activity, % at 15 µM;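 active means mean lysis activity across replicates of at least 80%, whatever share of replicates individually reach that level; inactive means mean lysis activity below 80%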
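Signal: Adenylate kinase release luminescence | Assay system: Log-phase Cryptococcus neoformans yeast cells | Input: Cells at 5 × 10^6 per mL | Buffer or medium: Fresh YPD growth medium | Compound: Single dose | Schedule: Static 4 h at 37 °C with compound, 1 h detection | Controls: Clomiphene | Read-out: Luminescence rise reflecting yeast cell lysis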
Xi reactivation: activators of X-chromosome reactivation in mouse fibroblasts; activation, % at 7.58 µM; AID 743238; 0.055% of 360,000 active; XiGFP mouse fibroblasts, % GFP-positive cells imaging, 3 d; cells co-treated with 5-aza-dC sensitizer; scaled so ellipticine positive control = 100%;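 active means mean normalized replicate activation at least 10% and every replicate at or above 10%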;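 further: 0% = median of on-plate neutral control wells and 100% = ellipticine 6 µM median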
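assay system = SV40-immortalized XiGFP fibroblast cells, line 68-5-11 | buffer or medium = DMEM plus 5-aza-dC sensitizer | doses = single-point pinned compound dosing | times = 3-day compound exposure, then 15 min fixation at room temperature | benchmarks = positive control ellipticine, 6 µM final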
PGC1a acetyl inh: lowers PGC1a acetylation signal in U2OS cells; AlphaScreen anti-acetyl-lysine; with virally co-expressed GCN5 acetyltransferase; inhibition, % at 15.6 µM; 0.17% of 350,000 active; AID 651687;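 active means every replicate shows inhibition of at least 40%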;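 further: 0% = neutral control wells and 100% = positive control wells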
DENV2 CPE: protects cells from dengue virus 2 cytopathic effect; DENV2-infected cells, cytopathic effect rescue, plate reader; CPE inhibition, % at 9.99 µM; 1.7% of 350,000 active; AID 651640; in the data active means CPE inhibition above about 20%, passing the limit was not always enough; tested in BHK-21 cells;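 further: 0% = median of neutral control wells and 100% = median of positive control wells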
Active calls of the source: *; u = inconclusive; x = no result shown. The list is not random: actives were taken first. Their share in the collection is about 1.9%.

SMILES | F508del corr | FN deposit inh | Cneo AK release | Xi reactivation | PGC1a acetyl inh | DENV2 CPE
C[C@]12C=CC(=O)C=C1CC[C@@H]1C2[C@@H](O)C[C@@]2(C)C1CC[C@]2(O)C(=O)COC(=O)CCC(=O)O (stereo partly drawn) | 8.2* | -9 | 0 | 0 | -5 | 5
C[C@H]1CN([C@@H](C)CO)C(=O)c2cc(NS(C)(=O)=O)ccc2O[C@@H]1CN(C)S(=O)(=O)c1ccc(F)cc1 | -1 | x | -2 | 0 | 5 | -10
C[C@@H]1CCCCO[C@H](CN(C)S(=O)(=O)c2cn(C)cn2)[C@H](C)CN([C@@H](C)CO)C(=O)c2cc(NS(=O)(=O)c3ccccc3)ccc2O1 | -1 | 1 | -5 | 0 | -13 | 10
C[C@@H]1CCCCO[C@H](CN(C)C(=O)Nc2ccc(C(F)(F)F)cc2)[C@@H](C)CN([C@@H](C)CO)C(=O)c2cc(NS(=O)(=O)c3ccc(Cl)cc3)ccc2O1 | -2 | x | -4 | 0 | -4 | 4
COCC(=O)Nc1ccc2c(c1)[C@@H]1C[C@H](CC(=O)NCc3ccccn3)O[C@@H](CO)[C@@H]1O2 | 1 | -12 | 2 | 0 | -3 | 4
O=S(=O)(c1ccccc1)N1CC[C@@H]2[C@H]1c1cc(C#CC3CCCCC3)ccc1N[C@@H]2CO | -3 | 5 | x | 1 | -8 | 28*
CS(=O)(=O)Nc1ccc2c(c1)[C@H]1C[C@@H](CC(=O)N3CCc4ccccc4C3)O[C@H](CO)[C@H]1O2 | -1 | x | 3 | 0 | 4 | 2
O=S(=O)(c1ccccc1)N1CC[C@@H]2[C@H](CO)Nc3ccc(C#Cc4ccccc4F)cc3[C@@H]21 | 5 | -13 | 3 | 0 | -20 | 9
C[C@@H]1CCCCO[C@H](CN(C)Cc2ccc3c(c2)OCO3)[C@@H](C)CN([C@@H](C)CO)C(=O)c2cc(NC(=O)Nc3ccc(C(F)(F)F)cc3)ccc2O1 | -6 | x | 4 | x | 53* | -32
Cc1noc(C)c1NC(=O)Nc1ccc2c(c1)C(=O)N([C@@H](C)CO)C[C@H](C)[C@H](CN(C)C(=O)Nc1ccc(C(F)(F)F)cc1)O2 | 1 | x | -6 | 0 | -7 | 8
COc1c(C(=O)Nc2ccc(Br)cn2)ccc2ccccc12 | 3 | -7 | 0 | 0 | x | -4
CCCCCCCN1C(Nc2ccccc2)=NC[C@@H]1Cc1ccccc1 | 2 | -2 | 1 | 0 | -13 | 3
Cc1noc(C)c1NC(=O)N(C)C[C@@H]1OCCCC[C@@H](C)Oc2ccc(NC(=O)NC3CCCCC3)cc2C(=O)N([C@@H](C)CO)C[C@H]1C | 0 | 3 | -1 | 0 | -12 | 76*
C/C=C/c1ccc2c(c1)O[C@H](CN(C)C)[C@@H](C)CN([C@@H](C)CO)S2(=O)=O | 0 | 12 | 1 | -1 | -9 | 3
O=C(O)CCCCCCCCc1cn(CCc2c[nH]c3ccccc23)nn1 | 1 | 4 | -1 | 0 | -4 | 21*
C[C@H]1CN([C@@H](C)CO)C(=O)c2c(c3ccccc3n2C)-c2ccccc2CO[C@H]1CN(C)S(=O)(=O)Cc1ccccc1 | 1 | -10 | 1 | 0 | 3 | 2
CC(=O)N1CC2(C1)[C@H](c1ccc(-c3ccc(F)cc3)cc1)[C@H](CO)N2C(C)=O | 1 | x | x | 0 | 3 | 83*
C=CCN1C(=O)[C@@H]2Cc3c([nH]c4ccccc34)C(c3cc(OC)c(OC)c(OC)c3)N2C1=S (stereo partly drawn) | 3 | -24 | -1 | 91* | -19 | 4
CCCC(=O)Nc1ccc2c(c1)C(=O)N(C)[C@H]1CC[C@H](CC(=O)NCCCN(C)C)O[C@@H]1CO2 | 3 | -5 | 3 | 0 | 1 | 61*
COc1ccc(S(=O)(=O)N(C)C[C@H]2OCCCC[C@H](C)Oc3ccc(NS(=O)(=O)c4cccs4)cc3C(=O)N([C@H](C)CO)C[C@H]2C)cc1 | 0 | x | 2 | 0 | -1 | 63*
N#C[C@H]1[C@@H](c2ccccc2C2=CCCCC2)[C@@H](CO)N1C(=O)NC1CCCC1 | 4 | -13 | x | 0 | 1 | 22*
O=C(CCN1C(=O)C2CC=CCC2C1=O)Nc1cccc(S(=O)(=O)N2CCCCC2)c1 (stereo not drawn) | 4 | 3 | -1 | 0 | 3 | -5
O=C(Nc1ccc(Cl)c(Cl)c1)N[C@H]1CC[C@H](CCn2cc(C3CCCC3)nn2)O[C@@H]1CO | 7 | -21 | x | 0 | -5 | u
C[C@H]1CN([C@@H](C)CO)C(=O)Cc2cc(NC(=O)CCCCCC(=O)Nc3ccccc3N)ccc2O[C@H]1CN(C)C(=O)Nc1cccc2ccccc12 | 1 | x | x | 1 | 4 | 28*
CCN(C(=O)CSc1nncn1-c1ccccc1)c1c(N)n(Cc2ccccc2)c(=O)[nH]c1=O | 0 | 4 | 1 | 0 | -6 | 0
SMILES | F508del corr | FN deposit inh | Cneo AK release | Xi reactivation | PGC1a acetyl inh | DENV2 CPE
CO[C@@H]1CN(C)C(=O)c2cc(NC(=O)C3CC3)ccc2OC[C@@H](C)NC[C@@H]1C | 3 | -22 | x | 0 | 3 | x
CCCC(=O)N(Cc1cc(=O)[nH]c2ccccc12)c1cccc(C)c1 | -2 | 1 | 0 | 0 | 7 | 29*
O=C1O[C@@H](c2ccccc2)[C@@H](c2ccccc2)N2[C@@H](c3ccc(O)cc3)[C@]3(C(=O)Nc4ccc(C#CC5(O)CCCCCC5)cc43)[C@@H](C(=O)N3CCN(c4ncccn4)CC3)[C@H]12 | -4 | x | 45 | x | x | -8
COc1ccc(C#Cc2cnc3c(c2)C(=O)N([C@H](C)CO)C[C@H](C)[C@H](CN(C)S(=O)(=O)c2ccc(C#N)cc2)O3)cc1OC | 0 | x | 1 | 0 | -31 | 6
C[C@H]1CN([C@@H](C)CO)C(=O)Cc2cc(N(C)C)ccc2O[C@H]1CN(C)C(=O)Nc1ccccc1 | -3 | x | 62 | -1 | -12 | -2
COc1ccc(S(=O)(=O)N(C)C[C@@H]2OCCCC[C@@H](C)Oc3ccc(NC(=O)C4CCCCC4)cc3C(=O)N([C@H](C)CO)C[C@H]2C)cc1 | 1 | -2 | 51 | 0 | -12 | -1
C[C@H]1CN([C@@H](C)CO)C(=O)Cc2cc(NS(=O)(=O)c3cn(C)cn3)ccc2O[C@@H]1CN(C)Cc1ccc(Oc2ccccc2)cc1 | -2 | 3 | 110* | 0 | 5 | 0
CCCNC(=O)[C@H]1[C@H](CO)[C@H]2Cn3c(cccc3=O)[C@@H]1N2Cc1cccc(Cl)c1 | 2 | x | -1 | 0 | x | -11
CC(C)CC#Cc1ccc2c(c1)O[C@H](CN(C)C(=O)C1CCC1)[C@@H](C)CN([C@@H](C)CO)S2(=O)=O | 3 | x | 109* | 0 | 5 | -13
O=C(NCCCN1CCOCC1)[C@H]1[C@H](CO)[C@H]2Cn3c(cccc3=O)[C@@H]1N2C(=O)NC1CCCC1 | x | -4 | -5 | 0 | x | -8
O=C1c2cccc(NCCCNCCO)c2C(=O)c2cccc(NCCCNCCO)c21 | 13* | x | x | 0 | 13 | -3
Cc1[nH]c2ccccc2c1/C=N/Nc1nc2ccccc2[nH]1 | -15 | 20 | -9 | 17* | -80 | -24
O=C(C[C@@H]1C[C@@H]2c3cc(NC(=O)Nc4ccc(F)cc4)ccc3O[C@@H]2[C@H](CO)O1)NC1CCCCC1 | -1 | -14 | -2 | 0 | 6 | -1
